Reference: ChEMBL document CHEMBL4028851, “Discovery of Potent Small-Molecule Inhibitors of Ubiquitin-Conjugating Enzyme UbcH5c from α-Santonin Derivatives” (J Med Chem, 2017)
Activity calls are given as the source filed them. No cut-off for these calls is given here.

What was measured:
[1] = target: T1, Ubiquitin-conjugating enzyme E2 D3 (Homo sapiens, UniProt P61077); assay: Inhibition of UbcH5c (unknown origin) at 1 uM preincubated for 15 mins followed by E1, Ub and ATP addition measured after 40 mins by Western blot analysis
T1 sequence (P61077 whole entry, looked up): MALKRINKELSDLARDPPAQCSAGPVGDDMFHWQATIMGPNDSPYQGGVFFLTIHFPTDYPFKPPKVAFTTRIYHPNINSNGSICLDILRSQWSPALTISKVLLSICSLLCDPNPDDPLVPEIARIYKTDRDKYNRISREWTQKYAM

[2] = target: Ubiquitin-conjugating enzyme E2 D3 (Mus musculus) (UniProt P61079); assay: Inhibition of UbcH5c in mouse b.End3 cells assessed as decrease in TNF-alpha-mediated IkB-alpha phosphorylation preincubated for 2 hrs followed by TNF-alpha stimulation for 20 mins by Western blot analysis; type: cell-based
Ubiquitin-conjugating enzyme E2 D3 (Mus musculus), sequence (P61079 whole entry, looked up): as the sequence (P61077 whole entry, looked up) above
How it was run: (§1)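 bEnd.3 cells (DMEM, 10% FBS) were pretreated with compound at 2.5, 5 or 10 µM for 2 h, then stimulated with 20 ng/mL TNF-α (15 min in the methods, 20 min in the legend). Lysates were run on 10% SDS-PAGE and immunoblotted for phospho-IκBα, IκBα, phospho-p65 and p65, with GAPDH as loading control.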

[3] = target: Ubiquitin-conjugating enzyme E2 D3 (Mus musculus) (UniProt P61079); assay: Inhibition of UbcH5c in mouse b.End3 cells assessed as decrease in TNF-alpha-mediated IkB-alpha degradation preincubated for 2 hrs followed by TNF-alpha stimulation for 20 mins by Western blot analysis; type: cell-based; how it was run: as §1
[4] = target: Ubiquitin-conjugating enzyme E2 D3 (Mus musculus) (UniProt P61079); assay: Inhibition of UbcH5c in mouse b.End3 cells assessed as decrease in TNF-alpha-mediated p65 phosphorylation preincubated for 2 hrs followed by TNF-alpha stimulation for 20 mins by Western blot analysis; type: cell-based; how it was run: as §1
[5] = target: Ubiquitin-conjugating enzyme E2 D3 (Mus musculus) (UniProt P61079); assay: Inhibition of UbcH5c in mouse b.End3 cells assessed as decrease in TNF-alpha-mediated IkB-alpha phosphorylation at 10 uM preincubated for 2 hrs followed by TNF-alpha stimulation for 20 mins by Western blot analysis; type: cell-based; how it was run: as §1
in vitro = conditions: human, HEK-293T cells
[6] = target: Ubiquitin-conjugating enzyme E2 D3 (Mus musculus) (UniProt P61079); assay: Inhibition of UbcH5c in mouse b.End3 cells assessed as decrease in TNF-alpha-mediated IkB-alpha degradation at 10 uM preincubated for 2 hrs followed by TNF-alpha stimulation for 15 mins by Western blot analysis
[7] = target: T1, Ubiquitin-conjugating enzyme E2 D3; assay: Binding affinity to human recombinant UbcH5c by SPR analysis

| inhibition [1] | inhibition [5] | inhibition [6] | Compound | cytotoxicity at 5 µM (in vitro) | further results |
| --- | --- | --- | --- | --- | --- |
| inactive | – | – | C=C1C(=O)O[C@@H]2C3[C@@H](C)[C@@H](OC(C)=O)CC[C@]3(C)CC[C@@H]12 (some centres not stated) | – | – |
| inactive | – | – | C=C1C(=O)O[C@@H]2C3[C@@H](C)[C@@H](OC(=O)CCCC)CC[C@]3(C)CC[C@@H]12 (some centres not stated) | – | – |
| inactive | – | – | C=C1C(=O)O[C@@H]2C3[C@@H](C)[C@@H](OC(=O)C4CCCC4)CC[C@]3(C)CC[C@@H]12 (some centres not stated) | – | – |
| – | Active | Active | C=C1C(=O)O[C@@H]2C3=C(C)[C@@H](OC(=O)c4ccc(Cl)cc4)CC3[C@](C)(OC(C)=O)CC[C@@H]12 (some centres not stated) | < 20% | inhibition [2]: Dose-dependent effect; inhibition [3]: Dose-dependent effect; inhibition [4]: Dose-dependent effect |
| – | Active | Active | C=C1C(=O)O[C@@H]2C3=C(C)[C@@H](OC(=O)c4ccccc4)CC3[C@](C)(OC(C)=O)CC[C@@H]12 (some centres not stated) | < 20% | inhibition [2]: Dose-dependent effect; inhibition [3]: Dose-dependent effect; inhibition [4]: Dose-dependent effect |
| – | Active | Active | C=C1C(=O)O[C@@H]2C3[C@@H](C)[C@@H](OC(=O)c4cccc(I)c4)CC[C@]3(C)CC[C@@H]12 (some centres not stated) | < 20% | inhibition [2]: Dose-dependent effect; inhibition [3]: Dose-dependent effect; inhibition [4]: Dose-dependent effect |
| – | Active | Active | C=C1C(=O)O[C@@H]2C[C@]3(C)C(=C[C@H]12)[C@@H](C)CC[C@H]3O | – | Kd [7]: 2580 nM |
| inactive | – | – | C=C1C(=O)O[C@@H]2C3[C@@H](C)[C@@H](OC(=O)CCC)CC[C@]3(C)CC[C@@H]12 (some centres not stated) | – | – |
| inactive | – | – | C=C1C(=O)O[C@@H]2C3[C@@H](C)[C@@H](OC(=O)C4CCCCC4)CC[C@]3(C)CC[C@@H]12 (some centres not stated) | – | – |
| inactive | – | – | C=C1C(=O)O[C@@H]2C3[C@@H](C)[C@@H](OC(=O)CC)CC[C@]3(C)CC[C@@H]12 (some centres not stated) | – | – |
| – | Active | Active | C=C1C(=O)O[C@@H]2C3[C@@H](C)[C@@H](OC(=O)c4ccc(I)cc4)CC[C@]3(C)CC[C@@H]12 (some centres not stated) | < 20% | inhibition [2]: Dose-dependent effect; inhibition [3]: Dose-dependent effect; inhibition [4]: Dose-dependent effect |

The remaining lines, values behind:

| Compound | inhibition [1] | inhibition [5] | inhibition [6] | cytotoxicity at 5 µM (in vitro) | further results |
| --- | --- | --- | --- | --- | --- |
| C=C1C(=O)O[C@H]2c3c(C)c(OC(=O)/C=C/c4cccnc4)cc(C)c3CC[C@@H]12 | – | Active | Active | < 20% | inhibition [2]: Dose-dependent effect; inhibition [3]: Dose-dependent effect; inhibition [4]: Dose-dependent effect |
| C=C1C(=O)O[C@H]2c3c(C)c(OCc4ccc(OC(F)(F)F)cc4)cc(C)c3CC[C@@H]12 | – | – | – | < 20% | – |
| C=C1C(=O)O[C@@H]2C3=C(C)[C@@H](OC(=O)c4ccc(C)cc4)CC3[C@](C)(OC(C)=O)CC[C@@H]12 (some centres not stated) | – | – | – | < 20% | – |
| C=C1C(=O)O[C@H]2c3c(C)c(OC(=O)/C=C/c4ccc(OC(F)(F)F)cc4)cc(C)c3CC[C@@H]12 | – | – | – | < 20% | – |
| C=C1C(=O)O[C@H]2c3c(C)c(OCc4ccccc4C(F)(F)F)cc(C)c3CC[C@@H]12 | – | – | – | < 20% | – |
| C=C1C(=O)O[C@@H]2C3=C(C)[C@@H](OC(=O)/C=C/c4ccc(OCCC)cc4)CC3[C@](C)(OC(C)=O)CC[C@@H]12 (some centres not stated) | – | – | – | < 20% | – |
| C=C1C(=O)O[C@@H]2C3[C@@H](C)[C@@H](OC(=O)c4ccco4)CC[C@]3(C)CC[C@@H]12 (some centres not stated) | – | – | – | < 20% | – |
| C=C1C(=O)O[C@H]2c3c(C)c(OC(=O)c4cccnc4)cc(C)c3CC[C@@H]12 | – | – | – | < 20% | – |
| C=C1C(=O)O[C@H]2c3c(C)c(OC(=O)/C=C/c4cccs4)cc(C)c3CC[C@@H]12 | – | – | – | < 20% | – |
